Key:
[1] = Induction of apoptosis in human OC2 cells assessed as late apoptotic cells at 25 uM after 3 hrs by Annexin V-FITC and propidium iodide staining (reference value: 1.92%); format: functional
OECM1 [2] = test: (§1) Cytotoxicity against human OECM1 cells after 24 hrs by MTT assay; format: functional, cell-based
Procedure, shortened: (§2)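 Human oral squamous carcinoma lines, from primary tumours of adult male Taiwanese betel quid chewers, exposed to a range of concentrations for 24 h. DMSO control. Viable cells read by MTT reduction to formazan (absorbance). IC50 is the concentration giving a 50% fall in absorbance relative to control.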

[3] = as §1; format: functional, cell-based; details: OECM1, 24 h; procedure, shortened: as §2
[4] = Induction of apoptosis in human OC2 cells assessed as caspase 3 activity at 50 uM after 3 hrs by flow cytometry (reference value: 48.99%); format: functional
[5] = Induction of apoptosis in human OECM1 cells assessed as caspase 3 activity at 25 uM after 3 hrs by flow cytometry (reference value: 52.34%); format: functional
OC2 [6] = test: Induction of apoptosis in human OC2 cells assessed as caspase 3 activity at 50 uM by flow cytometry; format: functional, cell-based; details: TDE = time-dependent effect
Procedure, shortened: (§3)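 OC-2 or OEC-M1 OSCC cells exposed to 50 µM for 3 h, 6 h and 9 h to follow caspase-3 activity over time. Activity read by flow cytometry with a specific peptide substrate.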

[7] = Induction of apoptosis in human OECM1 cells assessed as late apoptotic cells at 25 uM after 3 hrs by Annexin V-FITC and propidium iodide staining (reference value: 5.18%); format: functional
OECM1 [8] = test: Induction of apoptosis in human OECM1 cells assessed as caspase 3 activity at 50 uM by flow cytometry; format: functional, cell-based; details: TDE = time-dependent effect; procedure, shortened: as §3
[9] = Induction of apoptosis in human OC2 cells assessed as early apoptotic cells at 50 uM after 3 hrs by Annexin V-FITC and propidium iodide staining (reference value: 0.67%); format: functional
[10] = Induction of apoptosis in human OECM1 cells assessed as late apoptotic cells at 50 uM after 3 hrs by Annexin V-FITC and propidium iodide staining (reference value: 5.18%); format: functional
[11] = Induction of apoptosis in human OECM1 cells assessed as early apoptotic cells at 50 uM after 3 hrs by Annexin V-FITC and propidium iodide staining (reference value: 0.69%); format: functional
[12] = Cytotoxicity against human gingival fibroblast at up to 50 uM after 24 hrs by MTT assay
Procedure, shortened: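 Normal human gingival fibroblasts exposed to a range of concentrations for 24 h, with 50 the highest tested. DMSO vehicle control. Viability read by MTT formazan absorbance and compared with control for statistical significance.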

[13] = Induction of apoptosis in human OC2 cells assessed as late apoptotic cells at 50 uM after 3 hrs by Annexin V-FITC and propidium iodide staining (reference value: 1.92%); format: functional
[14] = Induction of apoptosis in human OC2 cells assessed as cytoplasmic histone-associated DNA fragmentation at 50 uM after 4 hrs by TUNEL assay (reference value: 28.6%); format: functional
Procedure, shortened: (§4)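 After 4 h exposure to 25 or 50 µM or DMSO vehicle, OC-2 and OEC-M1 oral cancer cells were scored for DNA fragmentation by TUNEL labeling with flow cytometry, as % of cells. Mean ± SD of three determinations.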

OECM1 [15] = test: Induction of apoptosis in human OECM1 cells assessed as increase of Bax protein expression after 6 hrs by Western blotting; format: functional, cell-based
Procedure, shortened: (§5)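 OEC-M1 cells exposed to 10, 25 or 50 µM or DMSO for 6 h. Equal amounts of total lysate immunoblotted for Bcl-2, Bcl-xL, Bax and PARP (116-kDa full-length, 85-kDa cleaved), with β-actin as loading control. Bands quantified as fold of vehicle control after β-actin normalization.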

[16] = Induction of apoptosis in human OC2 cells assessed as caspase 3 activity at 25 uM after 3 hrs by flow cytometry (reference value: 48.99%); format: functional
[17] = Induction of apoptosis in human OC2 cells assessed as early apoptotic cells at 25 uM after 3 hrs by Annexin V-FITC and propidium iodide staining (reference value: 0.67%); format: functional
[18] = Induction of apoptosis in human OECM1 cells assessed as caspase 3 activity at 50 uM after 3 hrs by flow cytometry (reference value: 52.34%); format: functional
[19] = Induction of apoptosis in human OECM1 cells assessed as early apoptotic cells at 25 uM after 3 hrs by Annexin V-FITC and propidium iodide staining (reference value: 0.69%); format: functional
[20] = (§6) Cytotoxicity against human OC2 cells after 24 hrs by MTT assay; format: functional, cell-based; details: OC2, 24 h; procedure, shortened: as §2
OC2 [21] = test: as §6; format: functional, cell-based; procedure, shortened: as §2
[22] = Induction of apoptosis in human OECM1 cells assessed as cytoplasmic histone-associated DNA fragmentation at 50 uM after 4 hrs by TUNEL assay (reference value: 8.15%); format: functional; procedure, shortened: as §4
OECM1 [23] = test: Induction of apoptosis in human OECM1 cells assessed as decrease of Bcl-xL protein expression after 6 hrs by Western blotting; format: functional, cell-based; procedure, shortened: as §5
[24] = Induction of apoptosis in human OECM1 cells assessed as cytoplasmic histone-associated DNA fragmentation at 25 uM after 4 hrs by TUNEL assay (reference value: 8.15%); format: functional; procedure, shortened: as §4
[25] = Induction of apoptosis in human OC2 cells assessed as cytoplasmic histone-associated DNA fragmentation at 25 uM after 4 hrs by TUNEL assay (reference value: 28.6%); format: functional; procedure, shortened: as §4
OECM1 [26] = test: Induction of apoptosis in human OECM1 cells assessed as PARP cleavage after 6 hrs by Western blotting; format: functional, cell-based; procedure, shortened: as §5
OECM1 [27] = test: Induction of apoptosis in human OECM1 cells assessed as decrease of Bcl-2 protein expression after 6 hrs by Western blotting; format: functional, cell-based; procedure, shortened: as §5

Structure (SMILES): C=C(CC[C@@H](C)[C@H]1CC[C@H]2C3=C(C(=O)C[C@]12C)[C@@]1(C)CCC(=O)[C@@H](C)[C@@H]1CC3)C(C)C(=O)OC (some centres not stated) [METHYLANTCINATE A]
- Activity [1]: 13.2%
- Activity (OECM1 [2]): Dose-dependent effect
- IC50 [3]: 24.5 µM
- Activity [4]: 69.06%
- Activity [5]: 66.86%
- Activity (OC2 [6]): tde
- Activity [7]: 23.63%
- Activity (OECM1 [8]): tde
- Activity [9]: 9.09%
- Activity [10]: 27.71%
- Activity [11]: 62.33%
- Activity [12]: Non-toxic
- Activity [13]: 14.3%
- Activity [14]: 52.55%
- Activity (OECM1 [15]): Dose-dependent effect
- Activity [16]: 59.19%
- Activity [17]: 15.35%
- Activity [18]: 87.07%
- Activity [19]: 59.73%
- IC50 [20]: 37.4 µM
- Activity (OC2 [21]): Dose-dependent effect
- Activity [22]: 57.8%
- Activity (OECM1 [23]): Dose-dependent effect
- Activity [24]: 56.5%
- Activity [25]: 41.07%
- Activity (OECM1 [26]): Dose-dependent effect
- Activity (OECM1 [27]): Dose-dependent effect

— ChEMBL document CHEMBL1255182, “Methylantcinate A induces tumor specific growth inhibition in oral cancer cells via Bax-mediated mitochondrial apoptotic pathway” (Bioorg Med Chem Lett, 2010)
